Measurements from PMC4109633 (Drug Design, Development and Therapy, 2014).
Marks after values point to notes of the source that are not given here.

Key:
G-quadruplex DNA = details: cited from earlier work
[1] = test system: Salmonella typhimurium TA1535; assay: Antimutagenicity assay against sodium azide; type: cell-based; details: for NaN3 mutagenicity (revertant colonies/plate; mean ± SEM): NaN3 2 μg/plate, spontaneous 29.3±5.3; for Mutant frequency (sodium azide): mutant colonies/viable colonies
Method in brief: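 TA1535 was exposed to test compound at 10 or 20 µM with NaN₃ (2 µg/plate) in two schemes. In pre-exposure, compound and bacteria were shaken 30 min at 37°C before mutagen was added. In co-exposure, bacteria, mutagen and compound were incubated together 30 min at 37°C. Cells were then plated on minimal glucose agar, and revertants counted at 48 h, in triplicate. Mutant frequency = mutant colonies/viable colonies.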

[2] = test system: Salmonella typhimurium TA1535; assay: Ames Salmonella/microsomal mutagenicity assay; type: cell-based; details: presence of S9 mix, spontaneous 67.0±6.1
[3] = test system: Salmonella typhimurium TA1535; assay: Antimutagenicity assay against benzo[a]pyrene with S9 mix; type: cell-based; details: for B[a]P mutagenicity (revertant colonies/plate; mean ± SEM): B[a]P 20 μM + S9 mix, spontaneous 105.0±13.1; for Mutant frequency (benzo[a]pyrene): mutant colonies/viable colonies
[4] = test system: Salmonella typhimurium TA1535; assay: Cytotoxicity in liquid medium; type: cell-based; details: mean ± SEM
Method in brief: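 TA1535 was grown in broth microdilution with test compound at 25, 50 or 100 µM. Viability was expressed as % of untreated control (mean ± SEM), triplicate.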

| SMILES | NaN3 mutagenicity (revertant colonies/plate; mean ± SEM) ([1]; co-exposure, 10 μM) | Mutant frequency (sodium azide) ([1]; co-exposure, 10 μM) | NaN3 mutagenicity (revertant colonies/plate; mean ± SEM) ([1]; co-exposure, 20 μM) | Mutant frequency (sodium azide) ([1]; co-exposure, 20 μM) | NaN3 mutagenicity (revertant colonies/plate; mean ± SEM) ([1]; pre-exposure, 10 μM) | Mutant frequency (sodium azide) ([1]; pre-exposure, 10 μM) | NaN3 mutagenicity (revertant colonies/plate; mean ± SEM) ([1]; pre-exposure, 20 μM) | Mutant frequency (sodium azide) ([1]; pre-exposure, 20 μM) | Fluoroarylbichalcophene mutagenicity (revertant colonies/plate; mean ± SEM) ([2]; 10 μM) | Fluoroarylbichalcophene mutagenicity (revertant colonies/plate; mean ± SEM) ([2]; 20 μM) | B[a]P mutagenicity (revertant colonies/plate; mean ± SEM) ([3]; co-exposure, 10 μM) | B[a]P mutagenicity (revertant colonies/plate; mean ± SEM) ([3]; co-exposure, 20 μM) | Mutant frequency (benzo[a]pyrene) ([3]; co-exposure, 20 μM) | B[a]P mutagenicity (revertant colonies/plate; mean ± SEM) ([3]; pre-exposure, 10 μM) | Mutant frequency (benzo[a]pyrene) ([3]; pre-exposure, 10 μM) | B[a]P mutagenicity (revertant colonies/plate; mean ± SEM) ([3]; pre-exposure, 20 μM) | Mutant frequency (benzo[a]pyrene) ([3]; pre-exposure, 20 μM) | Viability at fluoroarylbichalcophene concentrations (% of control) ([4]; 25 μM) | Viability at fluoroarylbichalcophene concentrations (% of control) ([4]; 50 μM) | Viability at fluoroarylbichalcophene concentrations (% of control) ([4]; 100 μM) | further results |
| --- | --- | --- | --- | --- | --- | --- | --- | --- | --- | --- | --- | --- | --- | --- | --- | --- | --- | --- | --- | --- | --- |
| N=C(N)c1ccc(-c2ccc(-c3ccc(C(=N)N)o3)o2)cc1 [Compound I, 5′-(4-amidinophenyl)-2,2′-bifuran-5-carboxamidine] |  |  |  |  |  |  |  |  |  |  |  |  |  |  |  |  |  |  |  |  | Recognition of G-quadruplex DNA (G-quadruplex DNA): recognize G-quadruplex DNA |
| N#Cc1ccc(-c2ccc(-c3ccco3)o2)cc1F [Compound 4b, 4-(2,2′-Bifuran-5-yl)-2-fluorobenzonitrile] | 35.3±2.8 revertant colonies/plate | 0.65 | 32.7±5.5 revertant colonies/plate | 0.64 | 69.7±8.0 revertant colonies/plate | 1.28 | 48.3±5.0 revertant colonies/plate | 0.95 | 64.3±4.0 revertant colonies/plate | 71.3±4.0 revertant colonies/plate | 193.0±15.7 revertant colonies/plate | 154.7±16.5 revertant colonies/plate | 2.41 | 239.3±10.5 revertant colonies/plate | 3.72 | 238.0±7.6 revertant colonies/plate | 3.70 | 88.3±7.4 % of control | 64.7±6.6 ^a % of control | 29.0±3.1 ^a % of control | Mutant frequency (benzo[a]pyrene) ([3]; co-exposure, 10 μM): 3.00 |
| N#Cc1ccc(-c2ccc(-c3cccs3)s2)cc1F [Compound 4e, 4-(2,2′-Bithiophen-5-yl)-2-fluorobenzonitrile] | 36.7±4.7 revertant colonies/plate | 0.66 | 25.0±5.6 revertant colonies/plate | 0.48 | 24.7±3.5 revertant colonies/plate | 0.44 | 21.7±2.1 revertant colonies/plate | 0.42 | 65.3±6.2 revertant colonies/plate | 66.7±6.7 revertant colonies/plate | 282.3±16.6 revertant colonies/plate | 285.0±18.1 revertant colonies/plate | 4.38 | 241.3±11.0 revertant colonies/plate | 3.66 | 201.0±10.5 revertant colonies/plate | 3.09 | 104.0±9.9 % of control | 64.7±8.1 ^a % of control | 22.3±2.2 ^a % of control | Mutant frequency (benzo[a]pyrene) ([3]; co-exposure, 10 μM): 4.28; Antimutagenic potential against B[a]P ([3]; co-exposure, low concentration investigated): no significant activity |
| Cl.N=C(N)c1ccc(-c2ccc(-c3ccco3)o2)c(F)c1 [Compound 5a, 4-(2,2′-Bifuran-5-yl)-3-fluorobenzamidine hydrochloride salt] | 73.3±4.1 revertant colonies/plate |  | 39.0±8.1 revertant colonies/plate | 0.76 | 57.7±11.0 revertant colonies/plate |  | 22.3±2.1 revertant colonies/plate | 0.44 | 61.0±4.8 revertant colonies/plate | 65.7±5.8 revertant colonies/plate | 102.0±12.1 revertant colonies/plate | 98.3±9.5 revertant colonies/plate | 1.65 | 209.7±10.3 revertant colonies/plate | 3.26 | 201.0±11.0 revertant colonies/plate | 3.37 | 102.3±10.2 % of control | 63.3±9.0 ^a % of control | 32.7±2.7 ^a % of control |  |
